Measured values of several laboratories.
Compare with care: the assays were run in different laboratories.
Target: Tyrosine-protein kinase Blk (BLK, Homo sapiens, UniProt P51451)

The remaining signal of COc1cc2ncnc(Nc3ccc(F)c(Cl)c3)c2cc1OCCCN1CCOCC1 is reported as 87.7% (cell-free assay; 0.5 µM).
For CCC(=O)N[C@@H]1CC[C@H](C(=O)N(C)c2ccc(-c3nc4ccccc4o3)cc2)C1, the remaining binding was 100% (cell-free assay; competition with immobilised ligand; 1 µM).
COc1cc2ncnc(Nc3ccc(Oc4ccccc4)c(C)c3C)c2cc1OC gave an inhibition of 71% (enzyme activity; inhibitor; 1 µM).
For N#Cc1ccc(Nc2ccc3[nH]c(=O)[nH]c3c2)c(Cl)c1, the remaining binding was 97% (cell-free assay; competition with immobilised ligand; 1 µM).
The remaining activity of CC(C)(C)c1nc2c(s1)c1nc(N)ncc1c1ccc(NS(=O)(=O)c3c(F)cccc3F)c(F)c12 is reported as 52% (enzyme activity; inhibitor; radiometric; 1 µM).
CN1CC(Oc2cnc(C#N)cc2-c2ccn3nc(NC(=O)C4CC4)cc3c2)C1 has an inhibition of 28% (enzyme activity; inhibitor; 1 µM).
Cc1ccc(C(=O)Nc2ccc(CN3CCN(C)CC3)c(C(F)(F)F)c2)cc1C#Cc1cnc2cccnn12 gave a remaining activity of 1.2% (enzyme activity; 23.5 nM).
CNC(=O)c1cc2c(Oc3ccc(NC(=O)C4(C(=O)Nc5ccc(F)cc5)CC4)cc3)ccnc2cc1OC has an inhibition of 94% (enzyme activity; inhibitor; radiometric; 1 µM).
The remaining binding of Nc1c(C(=O)NCc2ccc(C(=O)NCCCC3CCCCC3)cc2)cnn1-c1ccccc1 is reported as 81% (cell-free assay; competition with immobilised ligand; 0.1 µM).
CC/C(=N\NC(=O)NCc1cccc(O)c1)c1ccc(O)c(C)c1O gave an inhibition of 6% (enzyme activity; inhibitor; 0.1 µM).
For Cc1cnc(NC2CCOCC2)nc1-n1cnc(C(=O)NC(CN)c2cc(F)cc(Cl)c2)c1 (stereo not drawn), the remaining activity was 112% (enzyme activity; inhibitor; radiometric; 1 µM).
O=C(O)[C@H]1[C@H](Cn2nnc3ccccc3c2=O)CC[C@@H]1C(=O)c1ccc(OCCC2CCOCC2)cc1 gave a remaining binding of 100% (cell-free assay; competition with immobilised ligand; 1 µM).
For O=C(Nc1cnn(-c2csc(C(=O)NC3COC3)c2)c1)Nc1c(F)cccc1Cl, the remaining activity was 96.1% (enzyme activity; inhibitor; 5 µM).
The remaining activity of O=c1cc(-c2cccc3c2Sc2ccccc2S3)oc(N2CCOCC2)c1 is reported as 96.2% (enzyme activity; inhibitor; 0.5 µM).
CN(C(=O)c1ccccc1)c1cc(N(C)c2ccc3c(c2)CCc2ccc(C(=O)NCCN4CCOCC4)cc2C3=O)ccc1F has a remaining binding of 100% (cell-free assay; competition with immobilised ligand; 1 µM).
With O=C1NC(=O)c2cc(Nc3ccc(F)cc3)c(Nc3ccc(F)cc3)cc21 the remaining signal was 94.3% (cell-free assay; 0.5 µM).
With C=CC(=O)Nc1cc(Nc2nccc(Nc3cc(Cl)c(F)cc3C(C)(C)O)n2)c(OC)cc1N1CC[C@@H](N(C)C)C1 the inhibition was 90% (enzyme activity; inhibitor; 1 µM).
CCN(CC)c1ccc(C2=NNC(=O)CC2C)cc1[N+](=O)[O-] (stereo not drawn) has a remaining activity of 110% (enzyme activity; inhibitor; 10 µM).
